tested on: not listed separately; test: Cytotoxicity against human Bel7404 cells after 72 hrs by MTT assay; format: functional, cell-based; settings: BEL-7404, 72 h
How it was run: (§1)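 Cells grown in MEM with 10% fetal calf serum, penicillin and streptomycin at 37 °C, 5% CO2. Exponentially growing cells seeded in quadruplicate at 5 × 10³ per well and left 24 h before compounds (DMSO stocks) were added. After 72 h exposure, MTT added for 4 h at 37 °C, formazan dissolved in DMSO, read at 570 nm. IC50 read graphically from dose–response curves.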

Compound | IC50 [µM]
CCOc1ccc(COc2c(OC)cc(/C=C/C(=O)OCC(=O)Nc3ccccc3)cc2OC)cc1 | > 200
O=C(COC(=O)/C=C/c1ccc(O)c(O)c1)Nc1ccc(Cl)cc1 | > 200
COc1ccc(NC(=O)COC(=O)/C=C/c2ccc(OCc3ccccc3)c(O)c2)cc1 | > 200
COc1cc(/C=C/C(=O)OCC(=O)Nc2ccc(Cl)cc2)cc(OC)c1OCc1ccc(Cl)c(Cl)c1 | > 200
COc1ccc(/C=C/C(=O)OCC(=O)Nc2ccc(Cl)cc2)cc1OC | 120
COc1ccc(NC(=O)COC(=O)/C=C/c2cc(OC)c(OCc3ccccc3)c(OC)c2)cc1 | > 200
CCOc1ccc(COc2c(OC)cc(/C=C/C(=O)OCC(=O)Nc3ccc(Cl)cc3)cc2OC)cc1 | > 200
COCOc1cc(/C=C/C(=O)OCC(=O)NCc2ccco2)ccc1OCc1ccccc1 | > 200
COCOc1cc(/C=C/C(=O)OCC(=O)Nc2nccs2)ccc1OCc1ccccc1 | 130
COc1ccc(/C=C/C(=O)OCC(=O)NCc2ccco2)cc1OC | > 200
O=C(COC(=O)/C=C/c1ccc(O)c(O)c1)NN1CCOCC1 | > 200
COCOc1cc(/C=C/C(=O)OCC(=O)NN2CCOCC2)ccc1OCc1ccccc1 | > 200

tested on: HL-60; test: Cytotoxicity against human HL60 cells after 72 hrs by MTT assay; format: functional, cell-based; settings: HL-60, 72 h; how it was run: as §1

Compound | IC50 [µM]
CCOc1ccc(COc2c(OC)cc(/C=C/C(=O)OCC(=O)Nc3ccccc3)cc2OC)cc1 | > 200
O=C(COC(=O)/C=C/c1ccc(O)c(O)c1)Nc1ccc(Cl)cc1 | 8.1
COc1ccc(NC(=O)COC(=O)/C=C/c2ccc(OCc3ccccc3)c(O)c2)cc1 | > 200
COc1cc(/C=C/C(=O)OCC(=O)Nc2ccc(Cl)cc2)cc(OC)c1OCc1ccc(Cl)c(Cl)c1 | 73.9
COc1ccc(/C=C/C(=O)OCC(=O)Nc2ccc(Cl)cc2)cc1OC | 31.9
COc1ccc(NC(=O)COC(=O)/C=C/c2cc(OC)c(OCc3ccccc3)c(OC)c2)cc1 | > 200
CCOc1ccc(COc2c(OC)cc(/C=C/C(=O)OCC(=O)Nc3ccc(Cl)cc3)cc2OC)cc1 | > 200
COCOc1cc(/C=C/C(=O)OCC(=O)NCc2ccco2)ccc1OCc1ccccc1 | 82.2
COCOc1cc(/C=C/C(=O)OCC(=O)Nc2nccs2)ccc1OCc1ccccc1 | > 200
COc1ccc(/C=C/C(=O)OCC(=O)NCc2ccco2)cc1OC | 92.5
O=C(COC(=O)/C=C/c1ccc(O)c(O)c1)NN1CCOCC1 | > 200
COCOc1cc(/C=C/C(=O)OCC(=O)NN2CCOCC2)ccc1OCc1ccccc1 | 50.4

tested on: HeLa; test: Cytotoxicity against human HeLa cells after 72 hrs by MTT assay; format: functional, cell-based; settings: not given; how it was run: as §1

Compound | IC50 [µM]
CCOc1ccc(COc2c(OC)cc(/C=C/C(=O)OCC(=O)Nc3ccccc3)cc2OC)cc1 | > 200
O=C(COC(=O)/C=C/c1ccc(O)c(O)c1)Nc1ccc(Cl)cc1 | 195
COc1ccc(NC(=O)COC(=O)/C=C/c2ccc(OCc3ccccc3)c(O)c2)cc1 | > 200
COc1cc(/C=C/C(=O)OCC(=O)Nc2ccc(Cl)cc2)cc(OC)c1OCc1ccc(Cl)c(Cl)c1 | > 200
COc1ccc(/C=C/C(=O)OCC(=O)Nc2ccc(Cl)cc2)cc1OC | 45.4
COc1ccc(NC(=O)COC(=O)/C=C/c2cc(OC)c(OCc3ccccc3)c(OC)c2)cc1 | > 200
CCOc1ccc(COc2c(OC)cc(/C=C/C(=O)OCC(=O)Nc3ccc(Cl)cc3)cc2OC)cc1 | > 200
COCOc1cc(/C=C/C(=O)OCC(=O)NCc2ccco2)ccc1OCc1ccccc1 | > 200
COCOc1cc(/C=C/C(=O)OCC(=O)Nc2nccs2)ccc1OCc1ccccc1 | > 200
COc1ccc(/C=C/C(=O)OCC(=O)NCc2ccco2)cc1OC | > 200
O=C(COC(=O)/C=C/c1ccc(O)c(O)c1)NN1CCOCC1 | > 200
COCOc1cc(/C=C/C(=O)OCC(=O)NN2CCOCC2)ccc1OCc1ccccc1 | > 200

tested on: CNE; test: Cytotoxicity against human CNE cells after 72 hrs by MTT assay; format: functional, cell-based; settings: not given; how it was run: as §1

Compound | IC50 [µM]
CCOc1ccc(COc2c(OC)cc(/C=C/C(=O)OCC(=O)Nc3ccccc3)cc2OC)cc1 | > 200
O=C(COC(=O)/C=C/c1ccc(O)c(O)c1)Nc1ccc(Cl)cc1 | 89.6
COc1ccc(NC(=O)COC(=O)/C=C/c2ccc(OCc3ccccc3)c(O)c2)cc1 | > 200
COc1cc(/C=C/C(=O)OCC(=O)Nc2ccc(Cl)cc2)cc(OC)c1OCc1ccc(Cl)c(Cl)c1 | > 200
COc1ccc(/C=C/C(=O)OCC(=O)Nc2ccc(Cl)cc2)cc1OC | > 200
COc1ccc(NC(=O)COC(=O)/C=C/c2cc(OC)c(OCc3ccccc3)c(OC)c2)cc1 | > 200
CCOc1ccc(COc2c(OC)cc(/C=C/C(=O)OCC(=O)Nc3ccc(Cl)cc3)cc2OC)cc1 | > 200
COCOc1cc(/C=C/C(=O)OCC(=O)NCc2ccco2)ccc1OCc1ccccc1 | > 200
COCOc1cc(/C=C/C(=O)OCC(=O)Nc2nccs2)ccc1OCc1ccccc1 | > 200
COc1ccc(/C=C/C(=O)OCC(=O)NCc2ccco2)cc1OC | > 200
O=C(COC(=O)/C=C/c1ccc(O)c(O)c1)NN1CCOCC1 | > 200
COCOc1cc(/C=C/C(=O)OCC(=O)NN2CCOCC2)ccc1OCc1ccccc1 | > 200

tested on: PC-3; test: Cytotoxicity against human PC3 cells after 72 hrs by MTT assay; format: functional, cell-based; settings: PC-3, 72 h; how it was run: as §1

Compound | IC50 [µM]
CCOc1ccc(COc2c(OC)cc(/C=C/C(=O)OCC(=O)Nc3ccccc3)cc2OC)cc1 | > 200
O=C(COC(=O)/C=C/c1ccc(O)c(O)c1)Nc1ccc(Cl)cc1 | 160
COc1ccc(NC(=O)COC(=O)/C=C/c2ccc(OCc3ccccc3)c(O)c2)cc1 | > 200
COc1cc(/C=C/C(=O)OCC(=O)Nc2ccc(Cl)cc2)cc(OC)c1OCc1ccc(Cl)c(Cl)c1 | > 200
COc1ccc(/C=C/C(=O)OCC(=O)Nc2ccc(Cl)cc2)cc1OC | > 200
COc1ccc(NC(=O)COC(=O)/C=C/c2cc(OC)c(OCc3ccccc3)c(OC)c2)cc1 | > 200
CCOc1ccc(COc2c(OC)cc(/C=C/C(=O)OCC(=O)Nc3ccc(Cl)cc3)cc2OC)cc1 | > 200
COCOc1cc(/C=C/C(=O)OCC(=O)NCc2ccco2)ccc1OCc1ccccc1 | > 200
COCOc1cc(/C=C/C(=O)OCC(=O)Nc2nccs2)ccc1OCc1ccccc1 | > 200
COc1ccc(/C=C/C(=O)OCC(=O)NCc2ccco2)cc1OC | > 200
O=C(COC(=O)/C=C/c1ccc(O)c(O)c1)NN1CCOCC1 | > 200
COCOc1cc(/C=C/C(=O)OCC(=O)NN2CCOCC2)ccc1OCc1ccccc1 | > 200

tested on: K562; test: Cytotoxicity against human K562 cells after 72 hrs by MTT assay; format: functional, cell-based; settings: K562, 72 h; how it was run: as §1

Compound | IC50 [µM]
CCOc1ccc(COc2c(OC)cc(/C=C/C(=O)OCC(=O)Nc3ccccc3)cc2OC)cc1 | > 200
O=C(COC(=O)/C=C/c1ccc(O)c(O)c1)Nc1ccc(Cl)cc1 | 99.4
COc1ccc(NC(=O)COC(=O)/C=C/c2ccc(OCc3ccccc3)c(O)c2)cc1 | 56.1
COc1cc(/C=C/C(=O)OCC(=O)Nc2ccc(Cl)cc2)cc(OC)c1OCc1ccc(Cl)c(Cl)c1 | > 200
COc1ccc(/C=C/C(=O)OCC(=O)Nc2ccc(Cl)cc2)cc1OC | 60.2
COc1ccc(NC(=O)COC(=O)/C=C/c2cc(OC)c(OCc3ccccc3)c(OC)c2)cc1 | > 200
CCOc1ccc(COc2c(OC)cc(/C=C/C(=O)OCC(=O)Nc3ccc(Cl)cc3)cc2OC)cc1 | > 200
COCOc1cc(/C=C/C(=O)OCC(=O)NCc2ccco2)ccc1OCc1ccccc1 | 0.3
COCOc1cc(/C=C/C(=O)OCC(=O)Nc2nccs2)ccc1OCc1ccccc1 | > 200
COc1ccc(/C=C/C(=O)OCC(=O)NCc2ccco2)cc1OC | 0.8
O=C(COC(=O)/C=C/c1ccc(O)c(O)c1)NN1CCOCC1 | 56.8
COCOc1cc(/C=C/C(=O)OCC(=O)NN2CCOCC2)ccc1OCc1ccccc1 | 32.4

tested on: not listed separately; test: Cytotoxicity against human ECA109 cells after 72 hrs by MTT assay; format: functional, cell-based; settings: ECa-109, 72 h; how it was run: as §1

Compound | IC50 [µM]
CCOc1ccc(COc2c(OC)cc(/C=C/C(=O)OCC(=O)Nc3ccccc3)cc2OC)cc1 | > 200
O=C(COC(=O)/C=C/c1ccc(O)c(O)c1)Nc1ccc(Cl)cc1 | 175
COc1ccc(NC(=O)COC(=O)/C=C/c2ccc(OCc3ccccc3)c(O)c2)cc1 | > 200
COc1cc(/C=C/C(=O)OCC(=O)Nc2ccc(Cl)cc2)cc(OC)c1OCc1ccc(Cl)c(Cl)c1 | > 200
COc1ccc(/C=C/C(=O)OCC(=O)Nc2ccc(Cl)cc2)cc1OC | 81.9
COc1ccc(NC(=O)COC(=O)/C=C/c2cc(OC)c(OCc3ccccc3)c(OC)c2)cc1 | > 200
CCOc1ccc(COc2c(OC)cc(/C=C/C(=O)OCC(=O)Nc3ccc(Cl)cc3)cc2OC)cc1 | > 200
COCOc1cc(/C=C/C(=O)OCC(=O)NCc2ccco2)ccc1OCc1ccccc1 | > 200
COCOc1cc(/C=C/C(=O)OCC(=O)Nc2nccs2)ccc1OCc1ccccc1 | > 200
COc1ccc(/C=C/C(=O)OCC(=O)NCc2ccco2)cc1OC | > 200
O=C(COC(=O)/C=C/c1ccc(O)c(O)c1)NN1CCOCC1 | > 200
COCOc1cc(/C=C/C(=O)OCC(=O)NN2CCOCC2)ccc1OCc1ccccc1 | 143

tested on: not listed separately; test: Cytotoxicity against human LS 174T cells after 72 hrs by MTT assay; format: functional, cell-based; settings: LS174T; how it was run: as §1

Compound | IC50 [µM]
CCOc1ccc(COc2c(OC)cc(/C=C/C(=O)OCC(=O)Nc3ccccc3)cc2OC)cc1 | > 200
O=C(COC(=O)/C=C/c1ccc(O)c(O)c1)Nc1ccc(Cl)cc1 | 108
COc1ccc(NC(=O)COC(=O)/C=C/c2ccc(OCc3ccccc3)c(O)c2)cc1 | > 200
COc1cc(/C=C/C(=O)OCC(=O)Nc2ccc(Cl)cc2)cc(OC)c1OCc1ccc(Cl)c(Cl)c1 | 72.4
COc1ccc(/C=C/C(=O)OCC(=O)Nc2ccc(Cl)cc2)cc1OC | > 200
COc1ccc(NC(=O)COC(=O)/C=C/c2cc(OC)c(OCc3ccccc3)c(OC)c2)cc1 | > 200
CCOc1ccc(COc2c(OC)cc(/C=C/C(=O)OCC(=O)Nc3ccc(Cl)cc3)cc2OC)cc1 | > 200
COCOc1cc(/C=C/C(=O)OCC(=O)NCc2ccco2)ccc1OCc1ccccc1 | > 200
COCOc1cc(/C=C/C(=O)OCC(=O)Nc2nccs2)ccc1OCc1ccccc1 | > 200
COc1ccc(/C=C/C(=O)OCC(=O)NCc2ccco2)cc1OC | > 200
O=C(COC(=O)/C=C/c1ccc(O)c(O)c1)NN1CCOCC1 | > 200
COCOc1cc(/C=C/C(=O)OCC(=O)NN2CCOCC2)ccc1OCc1ccccc1 | > 200

— ChEMBL document CHEMBL1221279, “Synthesis, biological evaluation, and structure-activity relationship study of novel cytotoxic aza-caffeic acid derivatives” (Bioorg Med Chem, 2010)
